These results are taken from ChEMBL document CHEMBL3425440, “ent-Kaurane Diterpenoids from Chinese Liverworts and Their Antitumor Activities through Michael Addition As Detected in Situ by a Fluorescence Probe” (J Med Chem, 2015).

The structures appear in SMILES notation. pIC50: −log10 of the molar value. A value given as a limit tells only on which side of the number the result lay.

The term pIC50 denotes the negative decadic logarithm of the IC50, by convention in mol/L.

In the first test the test system is NCI-H1299. Put plainly: Cytotoxicity against human NCI-H1299 cells assessed as cell viability after 24 hrs by MTT assay. It counts as functional, cell-based. The conditions noted are these: NCI-H1299, 24 h. In a few lines: (§1)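 Cells grown to about 50−70% confluence at 37 °C, 5% CO2, then exposed to compounds 24 h (DMSO vehicle control, cisplatin positive control). MTT (5 mg/mL stock) added for 4 h, formazan dissolved in DMSO, absorbance read at 570 nm. IC50 derived from percent viability; at least three independent experiments, mean ± SD.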
Take `C=C1C(=O)[C@@]23CC[C@@H]4[C@](C)(CO)CCC[C@@]4(C)C2=CC[C@]1(O)C3`: the negative-log IC50 (pIC50) was 4.72.
Still for that read-out and setting: as for `C=C1[C@@H]2CC[C@@H]3[C@@](CC[C@@H]4C(C)(C)CC[C@H](O)[C@]43C)(C2)[C@@H]1O`, the figure is less than 4.30; as for `C=C1C[C@@]23CC[C@H]4[C@@](C)(CCC[C@]4(C)C(=O)O)[C@@H]2CC[C@@H]1C3`, less than 4.30.

The subject of a further test is K562. The experiment in a line: Cytotoxicity against human K562 cells assessed as cell viability after 24 hrs by MTT assay. It counts as functional, cell-based. The conditions noted are these: K562, 24 h. In a few lines:
as §1
Turning to `C=C1C(=O)[C@@]23CC[C@@H]4[C@](C)(CO)CCC[C@@]4(C)C2=CC[C@]1(O)C3`, the pIC50 is 4.98.
For `C=C1[C@@H]2CC[C@@H]3[C@@](CC[C@@H]4C(C)(C)CC[C@H](O)[C@]43C)(C2)[C@@H]1O`, the pIC50 was less than 4.30.
`C=C1C[C@@]23CC[C@H]4[C@@](C)(CCC[C@]4(C)C(=O)O)[C@@H]2CC[C@@H]1C3`: the negative logarithm of the IC50 (pIC50) is less than 4.30.

Tested on in a further test: not listed separately
Put plainly: Cytotoxicity against human PC3 cells assessed as cell viability after 24 hrs by MTT assay. The class given is functional, cell-based. The conditions noted are these: PC-3, 24 h. The procedure, abridged:
as §1
(In general: Formazan colour is commonly taken as a measure of viable cells.)
For `C=C1C(=O)[C@@]23CC[C@@H]4[C@](C)(CO)CCC[C@@]4(C)C2=CC[C@]1(O)C3`, the pIC50 was 5.18.
As to `C=C1[C@@H]2CC[C@@H]3[C@@](CC[C@@H]4C(C)(C)CC[C@H](O)[C@]43C)(C2)[C@@H]1O`, the pIC50 was less than 4.30.
In the case of `C=C1C[C@@]23CC[C@H]4[C@@](C)(CCC[C@]4(C)C(=O)O)[C@@H]2CC[C@@H]1C3`, the pIC50 was less than 4.30.

Tested on in another test: not listed separately
The experiment in a line: Cytotoxicity against human SKOV3 cells assessed as cell viability after 24 hrs by MTT assay. The class given is functional, cell-based. The conditions noted are these: SK-OV-3, 24 h. The procedure, abridged: as §1
Take `C=C1C(=O)[C@@]23CC[C@@H]4[C@](C)(CO)CCC[C@@]4(C)C2=CC[C@]1(O)C3`: the negative logarithm of the IC50 (pIC50) is 4.95.
The same measure, in the same setting: for `C=C1[C@@H]2CC[C@@H]3[C@@](CC[C@@H]4C(C)(C)CC[C@H](O)[C@]43C)(C2)[C@@H]1O` the value was less than 4.30; for `C=C1C[C@@]23CC[C@H]4[C@@](C)(CCC[C@]4(C)C(=O)O)[C@@H]2CC[C@@H]1C3`, less than 4.30.

Tested on in another test: not listed separately
Put plainly: Cytotoxicity against human RWPE1 cells assessed as cell viability after 24 hrs by MTT assay. The class given is cell-based. The conditions noted are these: RWPE-1, 24 h. The procedure, abridged: as §1
For `C=C1C(=O)[C@@]23CC[C@@H]4[C@](C)(CO)CCC[C@@]4(C)C2=CC[C@]1(O)C3`, the pIC50 was 4.88.
Still for that read-out and setting: as for `C=C1[C@@H]2CC[C@@H]3[C@@](CC[C@@H]4C(C)(C)CC[C@H](O)[C@]43C)(C2)[C@@H]1O`, the figure is less than 4.30; as for `C=C1C[C@@]23CC[C@H]4[C@@](C)(CCC[C@]4(C)C(=O)O)[C@@H]2CC[C@@H]1C3`, less than 4.30.

Tested on in another test: not listed separately
Put plainly: Cytotoxicity against human SH-SY5Y cells assessed as cell viability after 24 hrs by MTT assay.
Details: not given
The class given is functional, cell-based. The procedure, abridged:
as §1
With `C=C1C(=O)[C@@]23CC[C@@H]4[C@](C)(CO)CCC[C@@]4(C)C2=CC[C@]1(O)C3`, the pIC50 is 5.31.
On the same count and under the same terms, as for `C=C1[C@@H]2CC[C@@H]3[C@@](CC[C@@H]4C(C)(C)CC[C@H](O)[C@]43C)(C2)[C@@H]1O`, the figure is less than 4.30; as for `C=C1C[C@@]23CC[C@H]4[C@@](C)(CCC[C@]4(C)C(=O)O)[C@@H]2CC[C@@H]1C3`, less than 4.30.

Tested on in another test: not listed separately
The experiment in a line: Cytotoxicity against human T24 cells assessed as cell viability after 24 hrs by MTT assay. The conditions noted are these: T-24, 24 h. It counts as functional, cell-based. The procedure, abridged: as §1
As to `C=C1C(=O)[C@@]23CC[C@@H]4[C@](C)(CO)CCC[C@@]4(C)C2=CC[C@]1(O)C3`, the pIC50 was 4.88.
On to `C=C1[C@@H]2CC[C@@H]3[C@@](CC[C@@H]4C(C)(C)CC[C@H](O)[C@]43C)(C2)[C@@H]1O`, for which the pIC50 was less than 4.30.
Turning to `C=C1C[C@@]23CC[C@H]4[C@@](C)(CCC[C@]4(C)C(=O)O)[C@@H]2CC[C@@H]1C3`, the pIC50 is less than 4.30.

The subject of another test is LoVo. Put plainly: Cytotoxicity against human LoVo cells assessed as cell viability after 24 hrs by MTT assay. It counts as functional, cell-based.
Details: not given
The procedure, abridged: as §1
For the compound `C=C1C(=O)[C@@]23CC[C@@H]4[C@](C)(CO)CCC[C@@]4(C)C2=CC[C@]1(O)C3`, the pIC50 is 4.74.
On the same count and under the same terms, as for `C=C1[C@@H]2CC[C@@H]3[C@@](CC[C@@H]4C(C)(C)CC[C@H](O)[C@]43C)(C2)[C@@H]1O`, the figure is less than 4.30; as for `C=C1C[C@@]23CC[C@H]4[C@@](C)(CCC[C@]4(C)C(=O)O)[C@@H]2CC[C@@H]1C3`, less than 4.30.

In the next test the test system is MDA-MB-231. Put plainly: Cytotoxicity against human MDA-MB-231 cells assessed as cell viability after 24 hrs by MTT assay. It counts as functional, cell-based. Particulars: MDA-MB-231, 24 h. The procedure, abridged: as §1
Take `C=C1C(=O)[C@@]23CC[C@@H]4[C@](C)(CO)CCC[C@@]4(C)C2=CC[C@]1(O)C3`: the pIC50 was 4.81.
As for `C=C1[C@@H]2CC[C@@H]3[C@@](CC[C@@H]4C(C)(C)CC[C@H](O)[C@]43C)(C2)[C@@H]1O`, the pIC50 is less than 4.30.
On the same count and under the same terms, as for `C=C1C[C@@]23CC[C@H]4[C@@](C)(CCC[C@]4(C)C(=O)O)[C@@H]2CC[C@@H]1C3`, the figure is less than 4.30.

A further test relates to DU-145. The experiment in a line: Cytotoxicity against human DU145 cells assessed as cell viability after 24 hrs by MTT assay. It counts as functional, cell-based. The conditions noted are these: DU-145, 24 h. In a few lines: as §1
As to `C=C1C(=O)[C@@]23CC[C@@H]4[C@](C)(CO)CCC[C@@]4(C)C2=CC[C@]1(O)C3`, the pIC50 is 5.08.
For `C=C1[C@@H]2CC[C@@H]3[C@@](CC[C@@H]4C(C)(C)CC[C@H](O)[C@]43C)(C2)[C@@H]1O`, the pIC50 is less than 4.30.
Still for that read-out and setting: for `C=C1C[C@@]23CC[C@H]4[C@@](C)(CCC[C@]4(C)C(=O)O)[C@@H]2CC[C@@H]1C3` the value was less than 4.30.

The next test concerns LNCaP. Put plainly: Cytotoxicity against human LNCAP cells assessed as cell viability after 24 hrs by MTT assay.
Details: not given
It counts as functional, cell-based. In a few lines: as §1
Turning to `C=C1C(=O)[C@@]23CC[C@@H]4[C@](C)(CO)CCC[C@@]4(C)C2=CC[C@]1(O)C3`, the pIC50 is 4.89.
Consider `C=C1[C@@H]2CC[C@@H]3[C@@](CC[C@@H]4C(C)(C)CC[C@H](O)[C@]43C)(C2)[C@@H]1O`, for which the pIC50 is less than 4.30.
`C=C1C[C@@]23CC[C@H]4[C@@](C)(CCC[C@]4(C)C(=O)O)[C@@H]2CC[C@@H]1C3`: the pIC50 is less than 4.30.

Tested on in a further test: not listed separately
Put plainly: Cytotoxicity against human Saos2 cells assessed as cell viability after 24 hrs by MTT assay. It counts as functional, cell-based. The conditions noted are these: SAOS-2, 24 h. The procedure, abridged: as §1
Turning to `C=C1C(=O)[C@@]23CC[C@@H]4[C@](C)(CO)CCC[C@@]4(C)C2=CC[C@]1(O)C3`, the pIC50 is 4.80.
For `C=C1[C@@H]2CC[C@@H]3[C@@](CC[C@@H]4C(C)(C)CC[C@H](O)[C@]43C)(C2)[C@@H]1O`, the pIC50 is less than 4.30.
Still for that read-out and setting: as for `C=C1C[C@@]23CC[C@H]4[C@@](C)(CCC[C@]4(C)C(=O)O)[C@@H]2CC[C@@H]1C3`, the figure is less than 4.30.

Tested on in the next test: not listed separately
The experiment in a line: Cytotoxicity against human A172 cells assessed as cell viability after 24 hrs by MTT assay. The class given is functional, cell-based. Particulars: A 172, 24 h. The procedure, abridged:
as §1
Consider `C=C1C(=O)[C@@]23CC[C@@H]4[C@](C)(CO)CCC[C@@]4(C)C2=CC[C@]1(O)C3`, for which the pIC50 is 4.89.
The same measure, in the same setting: as for `C=C1[C@@H]2CC[C@@H]3[C@@](CC[C@@H]4C(C)(C)CC[C@H](O)[C@]43C)(C2)[C@@H]1O`, the figure is less than 4.30; as for `C=C1C[C@@]23CC[C@H]4[C@@](C)(CCC[C@]4(C)C(=O)O)[C@@H]2CC[C@@H]1C3`, less than 4.30.

Tested on in a further test: not listed separately
The experiment in a line: Cytotoxicity against human HL60 cells assessed as cell viability after 24 hrs by MTT assay. The class given is functional, cell-based. Particulars: HL-60, 24 h. In a few lines:
as §1
Turning to `C=C1C(=O)[C@@]23CC[C@@H]4[C@](C)(CO)CCC[C@@]4(C)C2=CC[C@]1(O)C3`, the negative-log IC50 (pIC50) was 5.17.
Turning to `C=C1[C@@H]2CC[C@@H]3[C@@](CC[C@@H]4C(C)(C)CC[C@H](O)[C@]43C)(C2)[C@@H]1O`, the pIC50 is less than 4.30.
Same read-out and setting: for `C=C1C[C@@]23CC[C@H]4[C@@](C)(CCC[C@]4(C)C(=O)O)[C@@H]2CC[C@@H]1C3` the value was less than 4.30.
